Tests used:
[1] = Sensitizer enhancement ratio was determined by dividing the Do value obtained from the control radiation survival curve by the Do value obtained from the radiation survival curve; assay type: functional
CHO [2] = experiment: Radiosensitizing activity against chinese hamster cells was determined in the presence of the sensitizer under nitrogen at a concentration of 1.0 mM; assay type: functional, Cricetulus griseus
In short: (§1)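 V-79 Chinese hamster monolayers (exponentially growing, MEM with 15% fetal calf serum), about 200 cells per dish. Made hypoxic by purging sealed containers with 95% N2/5% CO2 for 1 h. Drug at maximum nontoxic concentration (1 mM or less) for 2 h at 37 °C. Cobalt-60 irradiation, 1400 rad, at room temperature. Medium replaced, colonies counted after 6 days; % survival.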

V79 = experiment: Inhibitory activity against hypoxic Chinese hamster cells(V-79) in culture by colony formation assay; assay type: functional; conditions: Cricetulus griseus, read-out: ED50 (the source's name)
CHO [3] = experiment: Radiosensitizing activity against chinese hamster cells was determined in the presence of the sensitizer under nitrogen at a concentration of 0.010 mM; assay type: functional, Cricetulus griseus; in short: as §1
[4] = Sensitizer enhancement ratio(SER) was determined; assay type: functional

COCC(O)Cn1c(C(N)=O)nc2ccccc21 (stereo unspecified)
SER [1]: 1.1
Survivals (CHO [2]): 21%
EC50 (V79): > 5000 µM

COCC(O)Cn1c(C(F)(F)F)nc2cc([N+](=O)[O-])ccc21 (stereo unspecified)
SER [1]: 1.4
Survivals (CHO [2]): 13.8%
EC50 (V79): > 5000 µM

COCC(O)Cn1c(S(C)(=O)=O)nc2ccccc21 (stereo unspecified)
SER [1]: 1
Survivals (CHO [2]): 25.8%
EC50 (V79): 3200 µM

CCOC(=O)Cn1c([N+](=O)[O-])nc2ccccc21
SER [1]: 2.3
Survivals (CHO [2]): 2.7%
EC50 (V79): 300 µM

COCC(O)Cn1c(C(C)=O)nc2ccccc21 (stereo unspecified)
SER [1]: 1
Survivals (CHO [2]): 23%
EC50 (V79): > 5000 µM

COCC(O)Cn1c(C(F)(F)F)nc2ccc([N+](=O)[O-])cc21 (stereo unspecified)
SER [1]: 1.2
Survivals (CHO [2]): 17.6%
EC50 (V79): 3000 µM

COCC(O)Cn1c([N+](=O)[O-])nc2ccccc21 (stereo unspecified)
SER [1]: 2
Survivals (CHO [2]): 9.4%
EC50 (V79): 4800 µM

COCC(O)Cn1c(C(F)(F)F)nc2ccccc21 (stereo unspecified)
SER [1]: 1.1
Survivals (CHO [2]): 22%
EC50 (V79): > 5000 µM

CCOC(=O)Cn1c([N+](=O)[O-])nc2ccc([N+](=O)[O-])cc21
Survivals (CHO [3]): 22.9%
SER [4]: 1
EC50 (V79): 6 µM

CCOC(=O)Cn1c([N+](=O)[O-])nc2cc([N+](=O)[O-])ccc21
Survivals (CHO [2]): 26.7%
SER [4]: 1
EC50 (V79): 16 µM

COCC(O)Cn1c(C#N)nc2ccccc21 (stereo unspecified)
SER [1]: 1
Survivals (CHO [2]): 23%
EC50 (V79): 1200 µM

COCC(O)Cn1c(C(C)=O)nc2cc([N+](=O)[O-])ccc21 (stereo unspecified)
SER [1]: 1.2
Survivals (CHO [2]): 11.3%
EC50 (V79): > 5000 µM

From ChEMBL document CHEMBL1121970, “Potential radiosensitizing agents. 5. 2-Substituted benzimidazole derivatives” (1982)
